How the values were obtained:
[1] = test system: Helicoverpa armigera; assay: Stomach toxicity against third-instars Helicoverpa armigera assessed as larvicidal activity at 11 mg/kg at 25 +/- 1 degC after 3 days; format: functional
Method in brief: (§1)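 Diet-incorporation assay on third-instar larvae. Samples dissolved in acetone to the desired final concentrations; 3 mL of test solution mixed evenly into about 27 g of prepared feed, then dispensed into 24-well plates. Run in triplicate at 25 ± 1 °C. Dead/alive scoring 3 days after treatment; mortality corrected by Abbott's formula on a 0–100 scale.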

[2] = test system: Tetranychus cinnabarinus; assay: Acaricidal activity against Tetranychus cinnabarinus (carmine spider mite) eggs at 600 mg/kg by leaf dip method; format: functional, Egg
[3] = test system: Aphis craccivora; assay: Larvicidal activity against Aphis craccivora (cowpea aphid) at 200 mg/kg by leaf dip method; format: functional
[4] = test system: Tetranychus cinnabarinus; assay: Acaricidal activity against Tetranychus cinnabarinus (carmine spider mite) eggs at 200 mg/kg by leaf dip method; format: functional, Egg
[5] = test system: Culex pipiens pallens; assay: Larvicidal activity against Culex pipiens pallens (mosquito) at 2 mg/kg; format: functional
[6] = test system: Aphis craccivora; assay: Larvicidal activity against Aphis craccivora (cowpea aphid) at 600 mg/kg by leaf dip method; format: functional
[7] = test system: Plutella xylostella; assay: Stomach toxicity against Plutella xylostella (diamondback moth) assessed as larvicidal activity at 200 mg/kg by leaf dip method; format: functional
[8] = test system: Helicoverpa armigera; assay: Stomach toxicity against third-instars Helicoverpa armigera assessed as larvicidal activity at 22 mg/kg at 25 +/- 1 degC after 3 days; format: functional; method in brief: as §1
[9] = test system: Culex pipiens pallens; assay: Larvicidal activity against Culex pipiens pallens (mosquito) at 5 mg/kg; format: functional
[10] = test system: Tetranychus cinnabarinus; assay: Acaricidal activity against Tetranychus cinnabarinus (carmine spider mite) adults at 600 mg/kg by leaf dip method; format: functional
[11] = test system: Tetranychus cinnabarinus; assay: Acaricidal activity against Tetranychus cinnabarinus (carmine spider mite) larvae at 200 mg/kg by leaf dip method; format: functional
[12] = test system: Helicoverpa armigera; assay: Stomach toxicity against third-instars Helicoverpa armigera assessed as larvicidal activity at 55 mg/kg at 25 +/- 1 degC after 3 days; format: functional; method in brief: as §1
[13] = test system: Plutella xylostella; assay: Stomach toxicity against Plutella xylostella (diamondback moth) assessed as larvicidal activity at 600 mg/kg by leaf dip method; format: functional
[14] = test system: Tetranychus cinnabarinus; assay: Acaricidal activity against Tetranychus cinnabarinus (carmine spider mite) larvae at 600 mg/kg by leaf dip method; format: functional
[15] = test system: Helicoverpa armigera; assay: Stomach toxicity against third-instars Helicoverpa armigera assessed as larvicidal activity at 110 mg/kg at 25 +/- 1 degC after 3 days; format: functional; method in brief: as §1
[16] = test system: Helicoverpa armigera; assay: Stomach toxicity against third-instars Helicoverpa armigera assessed as larvicidal activity at 5.5 mg/kg at 25 +/- 1 degC after 3 days; format: functional; method in brief: as §1
[17] = test system: Tetranychus cinnabarinus; assay: Acaricidal activity against Tetranychus cinnabarinus (carmine spider mite) adults at 200 mg/kg by leaf dip method; format: functional
[18] = test system: Culex pipiens pallens; assay: Larvicidal activity against Culex pipiens pallens (mosquito) at 1 mg/kg; format: functional

Row | SMILES | Activity [1] | Activity [2] | Activity [3] | Activity [4] | Activity [5] | Activity [6] | Activity [7] | Activity [8] | Activity [9] | Activity [10] | Activity [11] | Activity [12] | Activity [13] | Activity [14] | Activity [15] | Activity [16] | Activity [17] | Activity [18]
1 | CCc1nn(C)c(C(=O)NC(CO)c2ccc(Cl)cc2)c1Cl (configuration not stated) | 0% | 10% | 95% | 0% | 0% | 100% | 0% | 40% | 30% | 0% | 0% | 100% | 30% | 25% | 100% | – | – | –
2 | CCc1cc(C2=NC(c3ccc(Cl)cc3)CO2)n(C)n1 (configuration not stated) | 40% | 100% | 90% | 80% | 0% | 100% | 15% | 70% | 10% | 20% | 20% | 100% | 60% | 40% | 100% | 0% | 0% | –
3 | CCc1cc(C(=O)NC(CO)c2ccc(C(C)(C)C)cc2)n(C)n1 (configuration not stated) | 10% | 50% | 50% | 40% | 0% | 70% | 60% | 60% | 10% | 0% | – | 100% | 70% | 0% | 100% | 0% | – | –
4 | CCc1nn(C)c(C(=O)NC(CO)c2ccc(C(C)(C)C)cc2)c1Cl (configuration not stated) | 0% | 40% | 80% | 0% | 0% | 100% | 40% | 40% | 20% | 10% | – | 100% | 80% | 25% | 100% | – | 0% | –
5 | CCCCCOc1ccc(C(CCl)NC(=O)c2cc(CC)nn2C)cc1 (configuration not stated) | 0% | 70% | 80% | 50% | 60% | 100% | 0% | 40% | 100% | 0% | 40% | 100% | 15% | 70% | 100% | – | – | 0%
6 | CCc1cc(C(=O)NC(CCl)c2ccc(Cl)cc2)n(C)n1 (configuration not stated) | 0% | 30% | 0% | 0% | 0% | 30% | 0% | 20% | 10% | 0% | 0% | 100% | 30% | 20% | 100% | – | – | –
7 | CCc1cc(C2=NC(c3ccc(Oc4ccccc4)cc3)CO2)n(C)n1 (configuration not stated) | 0% | 90% | 20% | 50% | 0% | 50% | 45% | 40% | 30% | 40% | 50% | 100% | 70% | 70% | 100% | – | 10% | –
8 | CCCCCOc1ccc(C2COC(c3cc(CC)nn3C)=N2)cc1 (configuration not stated) | 0% | 50% | 20% | 40% | 0% | 75% | 0% | 30% | 30% | 20% | 0% | 100% | 30% | 30% | 100% | – | 0% | –
9 | CCc1cc(C(=O)NC(CO)c2ccc(Cl)cc2)n(C)n1 (configuration not stated) | 0% | 0% | 75% | – | 0% | 98% | 60% | 50% | 20% | 25% | 0% | 100% | 100% | 25% | 100% | – | 0% | –
10 | CCc1nn(C)c(C2=NC(c3ccc(Cl)cc3)CO2)c1Cl (configuration not stated) | 90% | 40% | 35% | 0% | 50% | 60% | – | 100% | 100% | 10% | 0% | 100% | 0% | 20% | 100% | 60% | 0% | 0%
11 | CCCCCOc1ccc(C(CCl)NC(=O)c2c(Cl)c(CC)nn2C)cc1 (configuration not stated) | 60% | 40% | 45% | 0% | 70% | 100% | 45% | 100% | 100% | 0% | 0% | 100% | 90% | 30% | 100% | 10% | – | 0%
12 | CCc1cc(C(=O)NC(CO)c2ccc(Oc3ccccc3)cc2)n(C)n1 (configuration not stated) | 0% | 20% | 70% | 0% | 0% | 95% | 45% | 30% | 30% | 30% | – | 100% | 90% | 0% | 100% | – | 0% | –
13 | CCCCCOc1ccc(C(CO)NC(=O)c2c(Cl)c(CC)nn2C)cc1 (configuration not stated) | 0% | 30% | 95% | 20% | 0% | 100% | 30% | 30% | 20% | 15% | 0% | 100% | 90% | 20% | 100% | – | 0% | –
14 | CCCCCOc1ccc(C(CO)NC(=O)c2cc(CC)nn2C)cc1 (configuration not stated) | 20% | 20% | 85% | 0% | 0% | 100% | 30% | 60% | 20% | 45% | 0% | 100% | 45% | 20% | 100% | 0% | 0% | –

— ChEMBL document CHEMBL3046583, “Design, synthesis, and insecticidal activity of novel pyrazole derivatives containing α-hydroxymethyl-N-benzyl carboxamide, α-chloromethyl-N-benzyl carboxamide, and 4,5-dihydrooxazole moieties” (2012)
